Compound activity: PubChem, several laboratories
TNF death inh = inhibitors of TNF-alpha triggered necroptosis, primary screen, cell-based, Jurkat FADD-/-, single concentration; Jurkat FADD-/- TNF necroptosis rescue, ATP luminescence, 24 h; 0 = TNF only, 100 = no-TNF cells; activation (protection from cell death), % at 10 µM; hit rate 0.068% among 220,000; AID 463075, 2010;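 active = activation, meaning protection from cell death, of at least 50% relative to plate controls; inactive = activation below 50%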;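 also: necroptosis triggered by 40 ng/mL TNF-alpha added together with compound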
RanGTP-Imp inh = inhibitors of RanGTP-importin-beta interaction, primary screen, biochemical, FRET, CFP-Ran, YFP-importin-beta, homogeneous. Ran GTPase (GTP-bound) - importin-beta complex. cell-free CFP-Ran/YFP-importin-beta FRET ratio. inhibition, % (test concentration not listed). hit rate 1.1% among 300,000;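 active = more than half of the replicate wells show a fall in the fluorescence ratio signal beyond about 16%, limit read from the data, passing the limit was not always enough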
Runt-SMMHC FRET = inhibitors of RUNX1 Runt–CBFb-SMMHC binding, primary screen, biochemical, FRET, Cerulean-Runt, Venus-CBFb-SMMHC, uHTS | Runt-related transcription factor 1 (Homo sapiens) + Core-binding factor subunit beta … | Cerulean-Runt/Venus-CBFb-SMMHC FRET ratio 530/480, 1 h | inhibition, % at 20 µM | hit rate 0.74% among 220,000 | AID 1434, 2008;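 active = mean inhibition across duplicate retests at 20 µM reaching about 50%, limit read from the data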;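 also: inhibitors lower the FRET ratio by blocking Runt binding to CBFb-SMMHC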
zVAD death inh = inhibitors of zVAD-triggered necroptosis, primary screen, L929 cells; L929 zVAD necroptosis rescue, ATP luminescence, 24 h; with zVAD 60 µM; viability rescue, % at 10 µM; hit rate 0.38% among 220,000;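 active = activation, scaled between plate controls, above about 75%, limit read from the data; inactive = activation under that limit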
Runt-CBFb FRET = inhibitors of RUNX1 Runt–CBFb binding, primary screen, biochemical, FRET, Cerulean-Runt, Venus-CBFb, uHTS; AID 1496, 2009; inhibition, % at 20 µM; hit rate 0.46% among 220,000; Cerulean-Runt/Venus-CBFb FRET ratio 530/480, 1 h;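 active = inhibition over about 50% at 20 µM in the single-dose screen, limit read from the data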
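test system = Cerulean-tagged RUNX1 Runt domain (FRET donor) fusion protein | reagent = Venus-CBFb binding partner, 100 nM | incubation = protein complex preformed 1 h, compound exposure 1 h, room temperature, dark | detection = FRET fluorescence | read-out basis = loss of energy transfer signal | controls = 5 µM unlabeled CBFb as full-inhibition high control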
Hck Nef HTS = inhibitors of Nef-activated human Hck kinase, primary screen, biochemical, Z-Lyte FRET, 384-well, Hck-YEEI. Tyrosine-protein kinase HCK (Homo sapiens), P08631. Recombinant Hck-YEEI plus Nef, Z-Lyte FRET kinase assay. inhibition, % at 20 µM. hit rate 0.68% among 220,000;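 active = Hck-Nef kinase inhibition above about 50%, limit read from the data; inactive = inhibition below that limit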
Target sequence (P08631 whole entry, looked up): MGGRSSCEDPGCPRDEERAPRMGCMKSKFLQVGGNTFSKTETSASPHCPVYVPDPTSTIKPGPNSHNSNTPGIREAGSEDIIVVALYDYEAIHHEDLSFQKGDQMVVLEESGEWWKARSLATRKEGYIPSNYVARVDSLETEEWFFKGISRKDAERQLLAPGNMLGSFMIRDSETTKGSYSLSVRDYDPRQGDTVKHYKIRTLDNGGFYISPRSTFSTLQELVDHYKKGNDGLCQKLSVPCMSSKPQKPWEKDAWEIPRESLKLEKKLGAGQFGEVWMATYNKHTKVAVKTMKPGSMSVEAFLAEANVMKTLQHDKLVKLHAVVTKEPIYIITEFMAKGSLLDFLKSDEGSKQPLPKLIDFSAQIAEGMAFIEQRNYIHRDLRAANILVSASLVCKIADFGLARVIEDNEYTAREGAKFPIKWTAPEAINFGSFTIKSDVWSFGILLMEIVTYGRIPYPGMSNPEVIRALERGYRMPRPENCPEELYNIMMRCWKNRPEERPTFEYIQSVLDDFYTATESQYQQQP
Hits are given with their value; . = inactive; / = no result shown; + = active, no number. A selection: hits, their analogues and other compounds. The true share with any hit is near 2.1%.

SMILES | TNF death inh | RanGTP-Imp inh | Runt-SMMHC FRET | zVAD death inh | Runt-CBFb FRET | Hck Nef HTS
COc1ccc(/C=C/C(=O)O)cc1S(=O)(=O)N1CCC(C)CC1 | . | . | . | . | . | .
Cc1ccc(S(=O)(=O)c2c(N)n(CCC(C)C)c3nc4ccccc4nc23)cc1 | . | . | . | . | . | .
COc1ccccc1CN1CC(C(=O)NCc2cc(C(C)C)no2)CCC1=O (stereo unspecified) | / | . | / | / | / | /
N#Cc1c(=O)c2nc(NCc3ccccc3)ncc2n2ccccc12 | . | 38 | . | . | . | .
CCOC(=O)c1nn(-c2ccc(F)cc2)c(=O)cc1OCC(=O)Nc1ccc(F)c(F)c1 | / | . | / | / | / | /
CC1(c2ccccc2)CC(C)(C)N2C(=O)C3(C(C#N)=C(N)Oc4cc(O)ccc43)c3cccc1c32 (stereo unspecified) | . | . | . | . | . | .
O=C(CCN1C(=O)S/C(=C\c2cccs2)C1=O)NC1=NCCS1 | . | . | . | . | . | .
c1ccc2c(NCCCN3CCOCC3)c3ccccc3nc2c1 | . | / | 91.5 | . | 98.7 | .
CC1(C)N([O-])c2cc([N+](=O)[O-])ccc2[N+]1=O | . | / | 85 | . | 63 | .
CC(=O)Oc1c(/C=C(\C#N)C(N)=O)[nH]c2ccccc12 | . | 15.8 | . | . | . | .
C=C1C(=O)O[C@@H]2C[C@@H](C)[C@@H]3C=CC(=O)[C@@]3(C)[C@@H](OC(C)=O)[C@H]12 | . | . | . | 130 | . | .
CC(=O)Nc1sc2c(c1C#N)CCN(Cc1ccccc1)C2 | / | 75 | / | / | / | /
Cc1ccc(C(=O)NCc2nnc(SCC(=O)NC(C)c3ccccc3)n2C)cc1 (stereo unspecified) | . | . | . | . | . | .
O=C(NC1CCC(NC(=O)C(F)(F)C(F)F)CC1)C(F)(F)C(F)F (stereo unspecified) | . | . | . | . | . | .
CCN(CCO)c1cc(Cl)nc(SC)n1 | . | 69 | . | . | . | .
Cn1c(C(=O)NCCC2=CCCCC2)cc2c(=O)n3ccccc3nc21 | . | . | . | . | . | .
Cc1ccc(C(=O)/C=C/c2cn(CN3CCN(C)CC3)c3ccccc23)cc1 | . | 72 | . | . | . | .
COc1ccc(NC2=C(C(C)=O)C(c3ccc(OC)c(OC)c3)C(C(C)=O)C(C)(O)C2)cc1 (stereo unspecified) | . | 163.9 | . | . | . | .
CN1CCN(Cc2c(O)ccc3c(=O)c(Oc4ccccc4Cl)c(C(F)(F)F)oc23)CC1 | . | 22 | . | . | . | .
COC(=O)c1c(C)oc(C)c1S(=O)(=O)N1CCOCC1 | . | . | . | . | . | .
CN(C)CCCOC(=O)c1sc2ccccc2c1Cl | . | . | . | . | . | .
COc1ccc(-c2cc(C(=O)OCC(=O)Nc3cc(C)on3)c3ccccc3n2)cc1OC | . | 90 | . | . | . | .
CCOc1ccc2nc(NCCCNS(=O)(=O)c3ccc(F)cc3)c(C#N)cc2c1 | . | 131.9 | / | . | / | .
Cc1ccc(C(=O)O)cc1-n1c(C)cc(C=O)c1C | . | . | 90.5 | . | . | .
Nc1[nH]c(=O)nc(Nc2ccccc2)c1N=O | / | 37.8 | / | / | / | /
SMILES | TNF death inh | RanGTP-Imp inh | Runt-SMMHC FRET | zVAD death inh | Runt-CBFb FRET | Hck Nef HTS
COc1ccc2cc(C3CC(c4ccco4)=NN3S(C)(=O)=O)c(Cl)nc2c1 (stereo unspecified) | . | . | . | . | . | .
CCOc1ccccc1C1C(C#N)=C(N)Oc2cc(N)ccc21 (stereo unspecified) | . | 139 | 105 | . | . | .
CN(C)NC(=S)Nc1ccc2nc(-c3ccccn3)c(-c3ccccn3)nc2c1 | . | 48 | . | . | . | .
Cc1cc(C)c(N=Cc2c(O)c3ccccc3oc2=O)c(C)c1 | / | . | / | / | / | /
CCC(C)n1c(=N)c(C#N)cc2c(=O)n3ccccc3nc21 (stereo unspecified) | . | 177 | 95 | . | 92 | .
Cc1onc(-c2ccccc2Cl)c1C(=O)Nc1sc2c(c1C#N)CCC2 | . | 45 | . | . | . | .
COCC(=O)/C=C1\Sc2ccccc2N1C | . | . | . | . | . | .
O=C(COc1ccccc1F)Nc1ccc2[nH]c(=O)[nH]c2c1 | / | . | / | / | / | /
Cc1[nH]nc2c1[C@@H](c1ccccc1[N+](=O)[O-])C(C#N)=C(N)O2 | / | . | / | / | / | /
Cc1ccc(C(=O)CSc2ncnc3ccccc23)o1 | . | / | 77.5 | . | . | .
CC1(OC(=O)c2cccs2)C(=O)C=C2C=C(c3ccsc3)OC=C2C1=O (stereo unspecified) | / | . | / | / | / | /
NC(N)=Nc1nc(-c2ccccc2)c2ccccc2n1 | . | 26 | . | . | . | .
Cc1[nH]n(-c2nc(-c3ccccc3F)cc(=O)[nH]2)c(=O)c1CCO | . | . | . | . | . | .
CCN1/C(=C2/SC(=S)N(NC(C)=O)C2=O)Sc2ccc(Cl)cc21 | / | 33 | / | / | / | /
O=C(c1[nH]ncc1-c1ccccc1)C1CO1 (stereo unspecified) | . | . | . | . | . | .
CCn1nc(NC(=O)Cc2ccc(OC)cc2)c2cc3cccc(C)c3nc21 | . | 24 | 82 | . | 82 | .
Cc1cccn2c(=O)c3cc(C(=O)NC4CCCC4)n(C)c3nc12 | / | . | / | / | / | /
CCOc1ccc(C2C(C#N)=C(N)Oc3cc(C)[nH]c(=O)c32)cc1OC (stereo unspecified) | . | . | . | . | . | .
O=C(O)CCC(=O)N1CCN(c2nc(-c3ccccc3Cl)c3cc(Br)ccc3n2)CC1 | . | 31 | 85 | . | . | .
COc1ccc2sc3ccccc3c(=O)c2c1 | . | 95 | . | . | . | .
O=C(Nc1ccc(Cl)cc1)/C(=C/c1ccc([N+](=O)[O-])cc1)c1nc2ccccc2s1 | . | / | . | . | . | .
CSc1ccc(C2NC(=O)c3c(sc4c3CCN(C)C4)N2)cc1 (stereo unspecified) | . | 112 | 64 | . | 110 | .
CCC1C/C(=C/c2ccco2)C(=O)/C(=C/c2ccco2)C1 (stereo unspecified) | . | / | . | / | . | 62
Cc1ccc(C)c(NC(=O)CN(C)C(=O)CN2C(=O)C3CCCCC3C2=O)c1 (stereo unspecified) | / | . | / | / | / | /
CC(=Nc1ccc(C)cc1C)c1sc2ccccc2c1O | . | 41.8 | . | . | . | .
